Reference: ChEMBL document CHEMBL1131069 (J Med Chem, 1998)

Assays:
Mus musculus [1] = test: Anticonvulsant activity determined at 4 hours after the administration of compound using MES test.(+ = signify activity at 300 mg/kg); type: functional, organism-based; set-up: dose 300 mg/kg
Outline: (§1)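 Male CF-1 albino mice (18-25 g) dosed intraperitoneally at 30, 100 or 300 mg/kg. Protection against maximal electroshock-induced seizures was scored 30 min or 4 h after dosing.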

Mus musculus [2] = test: Anticonvulsant activity determined at 30 minutes after the administration of compound using MES test. (+ = signify activity at 300 mg/kg); type: functional, organism-based; set-up: dose 300 mg/kg; outline: as §1
[3] = Apparent IC50 value by [3H]batrachotoxinin-A-20-alpha-benzoate-binding test performed in rat brain synaptosomes; type: subcellular
Outline: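 Rat brain synaptosomes, about 400 µg protein per assay, incubated 2 h at 37 °C, pH 7.4, in choline chloride/HEPES/glucose/KCl medium with 10 nM [³H]batrachotoxinin-A-20α-benzoate and scorpion venom. Stopped with cold-free choline chloride/HEPES/CaCl₂/MgSO₄ washes, filtered on GF/B, bound radioactivity counted. Protein by Bradford. Apparent IC50 from quadruplicate measurements, mean ± SD.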

[4] = Neurotoxicity determined at 30 minutes after the administration of compound by rotarod test.(+ = signify activity at 300 mg/kg); type: toxicity, organism-based; set-up: dose 300 mg/kg; conditions: mouse, in vivo, 0.5 h
Outline: (§2)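 Male CF-1 mice dosed ip at 30, 100 or 300 mg/kg and tested 30 min or 4 h later on a 1-in. knurled rod turning at 6 rpm. A deficit was failure to stay on the rod for 1 min in each of three trials. Coding: ++ 100, + 300 mg/kg; - means none at 300 mg/kg.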

[5] = Neurotoxicity determined at 4 hours after the administration of compound by rotarod test (+ = signify activity at 300 mg/kg); type: toxicity, organism-based; set-up: dose 300 mg/kg; conditions: mouse, in vivo; outline: as §2
[6] = Toxicity was determined in rats at a dose of 30 mg/kg after 4 hour. (- denotes no activity in administered animals).; type: organism-based; set-up: dose 30 mg/kg; conditions: rat, in vivo
Outline: (§3)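 Male Sprague-Dawley rats given a single oral dose of 30 mg/kg and assessed for toxicity 4 h after dosing, with at least four animals per time point. Score is the fraction of animals affected (+ 0-25%); - means no toxicity.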

Rattus norvegicus [7] = test: Anticonvulsant ED50 activity by MES test in rats dosed orally; type: functional; conditions: po
Outline: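 Male Sprague-Dawley rats (100-150 g) dosed orally. ED50 is the dose protecting 50% of animals against maximal electroshock-induced seizures. […]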

Mus musculus [8] = test: Anticonvulsant activity determined at 4 hours after the administration of compound using MES test.(++= signify activity at 100 mg/kg); type: functional, organism-based; set-up: dose 100 mg/kg; outline: as §1
Rattus norvegicus [9] = test: Anticonvulsant activity was determined in rats at a dose of 30 mg/kg after 1 hour by MES test. (++ denotes activity in 25-50% of administered animals).; type: functional, organism-based; set-up: dose 30 mg/kg
Rattus norvegicus [10] = test: Anticonvulsant activity was determined in rats at a dose of 30 mg/kg after 2 hour by MES test. (+ denotes activity in 0-25% of administered animals).; type: functional, organism-based; set-up: dose 30 mg/kg
Rattus norvegicus [11] = test: Anticonvulsant activity was determined in rats at a dose of 30 mg/kg after 4 hour by MES test. (+ denotes activity in 0-25% of administered animals).; type: functional, organism-based; set-up: dose 30 mg/kg
[12] = Neurotoxicity determined at 30 minutes after the administration of compound by rotarod test.(- denotes activity at 300 mg/kg); type: toxicity, organism-based; set-up: dose 300 mg/kg; conditions: mouse, in vivo, 0.5 h; outline: as §2
[13] = Neurotoxicity determined at 4 hours after the administration of compound by rotarod test(- denotes activity at 300 mg/kg); type: toxicity, organism-based; set-up: dose 300 mg/kg; conditions: mouse, in vivo; outline: as §2
[14] = Toxicity was determined in rats at a dose of 30 mg/kg after 4 hour (- denotes no activity in administered animals).; type: organism-based; set-up: dose 30 mg/kg; conditions: rat, in vivo; outline: as §3
Mus musculus [15] = test: Anticonvulsant activity determined at 30 minutes after the administration of compound using MES test. (++= signify activity at 100 mg/kg); type: functional, organism-based; set-up: dose 100 mg/kg; outline: as §1
Mus musculus [16] = test: Anticonvulsant activity determined at 4 hours after the administration of compound using sc Ptz test.(+ = signify activity at 300 mg/kg); type: functional, organism-based; set-up: dose 300 mg/kg
Outline: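 Male CF-1 mice (18-25 g) dosed ip at 30, 100 or 300 mg/kg. Pentylenetetrazol in 0.9% NaCl was injected sc at 0.01 mL/g. Tests were run 30 min or 4 h after dosing.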

Rattus norvegicus [17] = test: Anticonvulsant activity was determined in rats at a dose of 30 mg/kg after 1 hour by MES test. (++++ denotes activity in 75-100% of administered animals); type: functional, organism-based; set-up: dose 30 mg/kg
Rattus norvegicus [18] = test: Anticonvulsant activity was determined in rats at a dose of 30 mg/kg after 4 hour by MES test. (++++ denotes activity in 75-100% of administered animals); type: functional, organism-based; set-up: dose 30 mg/kg
[19] = Neurotoxicity determined at 4 hours after the administration of compound by rotarod test(+ = signify activity at 300 mg/kg); type: toxicity, organism-based; set-up: dose 300 mg/kg; conditions: mouse, in vivo; outline: as §2
Mus musculus [20] = test: Anticonvulsant activity determined at 30 minutes after the administration of compound using MES test.(++= signify activity at 100 mg/kg); type: functional, organism-based; set-up: dose 100 mg/kg; outline: as §1
Rattus norvegicus [21] = test: Anticonvulsant activity was determined in rats at a dose of 30 mg/kg after 4 hour by MES test. (++ denotes activity in 25-50% of administered animals).; type: functional, organism-based; set-up: dose 30 mg/kg
[22] = Neurotoxicity determined at 4 hours after the administration of compound by rotarod test (- denotes activity at 300 mg/kg); type: toxicity, organism-based; set-up: dose 300 mg/kg; conditions: mouse, in vivo; outline: as §2

Compound | IC50 [3] [µM] | Activity [4] | ED50 (Rattus norvegicus [7]) [µmol/kg] | Activity (Mus musculus [8]) | Activity (Rattus norvegicus [10]) | Activity [12] | also measured
Cc1ccc(N)c(C)c1N1C(=O)c2ccccc2C1=O | – | – | – | – | – | – | Activity (Mus musculus [1]): signifies activity at 300 mg/kg
CC1(C)CC(NC(=O)c2ccc([N+](=O)[O-])cc2)CC(C)(C)N1 | 25.8 | signifies activity at 300 mg/kg | > 650 | – | – | – | Activity (Mus musculus [2]): signifies activity at 300 mg/kg; Activity [5]: signifies activity at 300 mg/kg; Activity [6]: signifies activity at 300 mg/kg
Cc1cccc(C)c1NC(=O)c1ccc(O)cc1 | 0.35 | – | 284 | activity in 0-25% of administered animals | activity in 0-25% of administered animals | activity in 0-25% of administered animals | Activity (Rattus norvegicus [9]): activity in 0-25% of administered animals; Activity (Rattus norvegicus [11]): activity in 0-25% of administered animals; Activity [13]: activity in 0-25% of administered animals; Activity [14]: activity in 0-25% of administered animals
Cc1cccc(C)c1N1C(=O)c2ccc([N+](=O)[O-])cc2C1=O | 184 | – | 131 | Activity at 300 mg/kg | – | Activity at 300 mg/kg | Activity (Mus musculus [15]): Activity at 300 mg/kg; Activity (Mus musculus [16]): Activity at 300 mg/kg; Activity (Rattus norvegicus [17]): ++; Activity (Rattus norvegicus [18]): ++; Activity [19]: Activity at 300 mg/kg
Cc1cccc(C)c1N1C(=O)c2ccc(Cl)cc2C1=O | 47.8 | activity in 0-25% of administered animals | 354 | activity in 0-25% of administered animals | activity in 0-25% of administered animals | – | Activity (Mus musculus [20]): activity in 0-25% of administered animals; Activity (Rattus norvegicus [21]): activity in 0-25% of administered animals; Activity [22]: activity in 0-25% of administered animals
